One data set concerns Escherichia coli. Put plainly: Antibacterial activity against Escherichia coli ATCC 35218 assessed as growth inhibition after 16-20 hrs by CLSI method. The format is functional, organism-based.
A further data set relates to LLC-PK1. Put plainly: Cytotoxicity against pig LLC-PK1 cells assessed as cell viability after 48 hrs by neutral red uptake assay. The format is cell-based, Sus scrofa. Conditions: llc-pk1, 48 h. The procedure, abridged:
(§1)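 Neutral red uptake assay on human cancer lines (SK-MEL, KB, BT-549, SK-OV-3) and noncancerous mammalian cells (VERO, LLC-PK1). Highest tested concentration was 10 µg/mL.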

The next data set has as its system Aspergillus fumigatus. Put plainly: Antifungal activity against Aspergillus fumigatus assessed as growth inhibition. The format is functional, organism-based.
A further data set has as its system SK-MEL. In words: Cytotoxicity against human SK-MEL cells assessed as cell viability after 48 hrs by neutral red uptake assay. The class given is cell-based. The procedure, abridged:
as §1

Another data set deals with Nakaseomyces glabratus. In words: Antifungal activity against Candida glabrata assessed as growth inhibition. The format is functional, organism-based.
In another data set the test system is Vero. In words: Cytotoxicity against african green monkey Vero cells assessed as cell viability after 48 hrs by neutral red uptake assay. The class given is cell-based. Conditions: chlorocebus sabaeus. The procedure, abridged: as §1
Another data set relates to Candida albicans. Put plainly: Antifungal activity against Candida albicans assessed as growth inhibition. The class given is functional, organism-based.
Another data set has as its system KB. Put plainly: Cytotoxicity against human KB cells assessed as cell viability after 48 hrs by neutral red uptake assay. The format is cell-based. The procedure, abridged: as §1
In another data set the test system is SK-OV-3. In words: Cytotoxicity against human SKOV3 cells assessed as cell viability after 48 hrs by neutral red uptake assay. The format is cell-based. To be noted: sk-ov-3, 48 h. The procedure, abridged: as §1
The subject of the next data set is Cryptococcus neoformans. In words: Antifungal activity against Cryptococcus neoformans ATCC 90113 assessed as growth inhibition after 70-74 hrs by CLSI method. The format is functional, organism-based.
Another data set deals with Pichia kudriavzevii. Put plainly: Antifungal activity against Candida krusei assessed as growth inhibition. The class given is functional, organism-based.
The test system of the next data set is BT-549. In words: Cytotoxicity against human BT549 cells assessed as cell viability after 48 hrs by neutral red uptake assay. To be noted: bt-549, 48 h. The class given is cell-based. Summed up:
as §1

Setting [1] is: Cryptococcus neoformans, ATCC 90113.

In brackets after ≈: the same amount, converted by molar mass. Activity calls are given as the source filed them. Residues, ends and D or L forms follow the SMILES beside them. *: point of attachment. Boc = CC(C)(C)OC(=O)*; NHBn = c1ccc(CN*)cc1 Some results are limits rather than exact numbers.

Experimental findings from ChEMBL document CHEMBL3132745, “Synthesis and Antimicrobial Activities of His(2-aryl)-Arg and Trp-His(2-aryl) Classes of Dipeptidomimetics” (Medchemcomm, 2014) are described below.

With `N[C@@H](Cc1c[nH]c2ccccc12)C(=O)N[C@@H](Cc1c[nH]c(-c2cccc3ccccc23)n1)C(=O)NCc1ccccc1`, the “growth inhibition (GI)” value with Escherichia coli, with Aspergillus fumigatus, in the data set with Nakaseomyces glabratus, in the data set with Candida albicans and in the data set with Pichia kudriavzevii was “inactive” in each case. Moreover, the Activity in the data set with LLC-PK1, in the data set on SK-MEL, in the data set on Vero, with KB, with SK-OV-3 and with BT-549 was greater than 10 µg/mL in each case. For the same molecule, the IC50 (usually the concentration that inhibits the measured activity by half) in the data set on Cryptococcus neoformans was “Not Active”. Further, the MFC (as a rule, the smallest concentration meeting the test's criterion for killing the fungus) in the data set on Cryptococcus neoformans was “inactive”. In addition, the MIC (in general, the smallest concentration in the dilution series that meets the test's criterion for growth inhibition) in the data set on Cryptococcus neoformans was “inactive”.

With `CC(C)(C)OC(=O)N[C@@H](Cc1c[nH]cn1)C(=O)N[C@@H](CCCNC(=N)N)C(=O)NCc1ccccc1` (Boc-His-Arg-NHBn), the “growth inhibition (GI)” value in the data set on Escherichia coli, in the data set on Aspergillus fumigatus, in the data set with Nakaseomyces glabratus, in the data set on Candida albicans and in the data set on Pichia kudriavzevii was “inactive” in each case. In addition, the Activity in the data set on LLC-PK1, with SK-MEL, in the data set on Vero, with KB, in the data set with SK-OV-3 and in the data set on BT-549 was greater than 10 µg/mL throughout. Moreover, the IC50 entry in the data set on Cryptococcus neoformans is given as “Not Active”. Also, the MFC result in the data set on Cryptococcus neoformans is “inactive”. For the same molecule, in the data set on Cryptococcus neoformans, the MIC entry was “inactive”.

Regarding `CC(C)(C)OC(=O)N[C@@H](Cc1c[nH]c2ccccc12)C(=O)N[C@@H](Cc1c[nH]c(-c2cccc3ccccc23)n1)C(=O)NCc1ccccc1`, the “growth inhibition (GI)” value in the data set on Escherichia coli, with Aspergillus fumigatus, with Nakaseomyces glabratus, with Candida albicans and in the data set with Pichia kudriavzevii was “inactive” throughout. Further, the Activity in the data set on LLC-PK1, with SK-MEL, with Vero, in the data set on KB, in the data set on SK-OV-3 and in the data set with BT-549 was greater than 10 µg/mL in each case. Moreover, the IC50 result in the data set with Cryptococcus neoformans is listed as “Not Active”. For the same molecule, the MFC entry in the data set on Cryptococcus neoformans is “inactive”. In the data set on Cryptococcus neoformans, the MIC result is “inactive”.

As for `COC(=O)[C@H](CCCNC(=N)N)NC(=O)[C@H](Cc1c[nH]c(-c2ccc(C(C)(C)C)cc2)n1)NC(=O)OC(C)(C)C`, the “growth inhibition (GI)” value with Escherichia coli, in the data set with Aspergillus fumigatus, with Nakaseomyces glabratus, in the data set with Candida albicans and in the data set with Pichia kudriavzevii was “inactive” in each case. Further, the Activity with LLC-PK1, with SK-MEL, with Vero, in the data set with KB, in the data set with SK-OV-3 and in the data set with BT-549 was greater than 10 µg/mL each time. Besides, the IC50 entry with Cryptococcus neoformans is “Not Active”. The MFC result in the data set on Cryptococcus neoformans is “inactive”. In addition, the MIC result with Cryptococcus neoformans is “inactive”.

For the molecule `C[C@@H]1[C@H](O)[C@@H](C)/C=C/C=C/C=C/C=C/C=C/C=C/C=C/[C@H](O[C@@H]2O[C@H](C)[C@@H](O)[C@H](N)[C@@H]2O)C[C@@H]2O[C@](O)(C[C@@H](O)C[C@@H](O)[C@H](O)CC[C@@H](O)C[C@@H](O)CC(=O)O[C@H]1C)C[C@H](O)[C@H]2C(=O)O` [AMPHOTERICIN B], in the data set with Cryptococcus neoformans (setting [1]), the MFC is 1.25 µg/mL (≈ 1.35 µM) and the MIC turned out to be 1.25 µg/mL (≈ 1.35 µM). Moreover, the IC50 in the data set with Cryptococcus neoformans (Cryptococcus neoformans, ATCC 90113, read-out: IC50) was determined as 0.69 µg/mL (≈ 0.747 µM).
